In ChEMBL document CHEMBL1145051, “Synthesis and biological evaluation of 3-alkoxy analogues of flavone-8-acetic acid” (J Med Chem, 2003):

System: LoVo
Experiment: In vitro cytotoxicity against the selected tumor cell line LoVoR arising from human colon adenocarcinoma was determined
Assay type: functional, cell-based
Conditions: not given

Compound	IC50 [µM]
COc1ccc(-c2oc3c(CC(=O)O)cccc3c(=O)c2OC)cc1	556
COc1c(-c2ccccc2)oc2c(CC(=O)O)cccc2c1=O	627
COc1c(-c2cccc(C)c2)oc2c(CC(=O)O)cccc2c1=O	648

System: not listed separately
Experiment: Potency ratio was determined against human monocytes versus DMXAA (Dimethylxanthenone-4-acetic acid)
Assay type: functional
Conditions: not given
Method in brief: (§1)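 Ratio of reference IC50 (FAA or DMXAA) to analogue IC50 in the effector-cell coculture assay: mouse peritoneal macrophages or adherent human PBMC pretreated 24 h with drug, then C13* target cells added for 24 h, lysis by MTT. IC50 and ratios by Litchfield–Wilcoxon; three experiments in triplicate.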

Compound	Potency ratio
COc1c(-c2ccccc2C)oc2c(CC(=O)O)cccc2c1=O	1
COc1ccccc1-c1oc2c(CC(=O)O)cccc2c(=O)c1OC	0.7
COc1ccc(-c2oc3c(CC(=O)O)cccc3c(=O)c2OC)cc1	0.7
COc1c(-c2cccc(C)c2)oc2c(CC(=O)O)cccc2c1=O	1.2

System: 2008
Experiment: Direct cytotoxicity against the selected tumor cell line 2008 was determined especially on ovarian adenocarcinoma derived cells; not detected
Assay type: functional, cell-based, Homo sapiens
Conditions: not given

Compound	IC50
COc1c(-c2ccccc2C)oc2c(CC(=O)O)cccc2c1=O	not detected
COc1c(-c2cccs2)oc2c(CC(=O)O)cccc2c1=O	not detected
COc1ccccc1-c1oc2c(CC(=O)O)cccc2c(=O)c1OC	not detected
COc1c(-c2cccc(Cl)c2)oc2c(CC(=O)O)cccc2c1=O	not detected
COc1c(-c2ccc(F)cc2)oc2c(CC(=O)O)cccc2c1=O	not detected
COc1c(-c2ccccc2)oc2c(CC(=O)O)cccc2c1=O	not detected
COc1c(-c2cccc(C)c2)oc2c(CC(=O)O)cccc2c1=O	not detected

System: LoVo
Experiment: In vitro cytotoxicity against the selected tumor cell line LoVoS arising from human colon adenocarcinoma was determined; not detected
Assay type: functional, cell-based
Conditions: not given

Compound	IC50
COc1c(-c2ccccc2C)oc2c(CC(=O)O)cccc2c1=O	not detected
COc1c(-c2cccs2)oc2c(CC(=O)O)cccc2c1=O	not detected
COc1c(-c2ccc(F)cc2)oc2c(CC(=O)O)cccc2c1=O	not detected

Organism: Mus musculus
Experiment: Indirect antitumor effect was measured as cytotoxicity with murine macrophages pretreated with compounds
Assay type: functional
Conditions: not given
Method in brief: (§2)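 Resident mouse peritoneal macrophages (heparinised PBS lavage, 2 h adherence) plated at 1 × 10^4 cells/well with a range of drug concentrations, triplicate wells, 24 h. Medium removed, C13* cells (2 × 10^3/well) added, cocultured 24 h. Lysis by MTT; specific cytotoxicity = [OD(macrophages+C13*) − OD(macrophages)]/OD(C13*). Three experiments; IC50 by Litchfield–Wilcoxon.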

Compound	IC50 [µM]
COc1c(-c2ccccc2C)oc2c(CC(=O)O)cccc2c1=O	248
COc1c(-c2cccc(Cl)c2)oc2c(CC(=O)O)cccc2c1=O	239
COc1ccc(-c2oc3c(CC(=O)O)cccc3c(=O)c2OC)cc1	238
COc1c(-c2cccc(C)c2)oc2c(CC(=O)O)cccc2c1=O	234

System: not listed separately
Experiment: Potency ratio was determined against human monocytes versus DMXAA (Dimethylxanthenone-4-acetic acid); more potent
Assay type: functional
Conditions: not given
Method in brief: as §1

Compound	Potency ratio
COc1c(-c2cccc(Cl)c2)oc2c(CC(=O)O)cccc2c1=O	3.7

System: not listed separately
Experiment: Potency ratio was determined against C13 cell line versus FAA (Flavone acetic acid); less potent
Assay type: functional
Conditions: not given
Method in brief: (§3)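 Ratio IC50(FAA)/IC50(analogue) from direct 24 h MTT cytotoxicity on the named line (LoVo S, LoVo R, 2008 or C13*), concentrations up to 500 μM. IC50 values and 95% confidence limits by Litchfield–Wilcoxon method; three experiments in triplicate.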

Compound	Potency ratio
COc1c(-c2ccccc2C)oc2c(CC(=O)O)cccc2c1=O	0.4
COc1ccc(-c2oc3c(CC(=O)O)cccc3c(=O)c2OC)cc1	0.4
COc1c(-c2ccccc2)oc2c(CC(=O)O)cccc2c1=O	0.3

System: not listed separately
Experiment: Potency ratio was determined against LoVoR versus FAA (Flavone acetic acid); less potent
Assay type: functional
Conditions: not given
Method in brief: as §3

Compound	Potency ratio
COc1ccccc1-c1oc2c(CC(=O)O)cccc2c(=O)c1OC	0.5
COc1ccc(-c2oc3c(CC(=O)O)cccc3c(=O)c2OC)cc1	0.7
COc1c(-c2ccccc2)oc2c(CC(=O)O)cccc2c1=O	0.6
COc1c(-c2cccc(C)c2)oc2c(CC(=O)O)cccc2c1=O	0.6

System: not listed separately
Experiment: Potency ratio was determined against LoVoS versus FAA (Flavone acetic acid)
Assay type: functional
Conditions: not given
Method in brief: as §3

Compound	Potency ratio
COc1ccccc1-c1oc2c(CC(=O)O)cccc2c(=O)c1OC	0.6
COc1c(-c2cccc(Cl)c2)oc2c(CC(=O)O)cccc2c1=O	1
COc1ccc(-c2oc3c(CC(=O)O)cccc3c(=O)c2OC)cc1	0.9
COc1c(-c2ccccc2)oc2c(CC(=O)O)cccc2c1=O	0.8
COc1c(-c2cccc(C)c2)oc2c(CC(=O)O)cccc2c1=O	0.8

Organism: Mus musculus
Experiment: Indirect antitumor effect was measured as cytotoxicity against murine macrophages; not detected
Assay type: functional
Conditions: not given
Method in brief: as §2

Compound	IC50
COc1c(-c2cccs2)oc2c(CC(=O)O)cccc2c1=O	not detected
COc1ccccc1-c1oc2c(CC(=O)O)cccc2c(=O)c1OC	not detected
COc1c(-c2ccc(F)cc2)oc2c(CC(=O)O)cccc2c1=O	not detected

System: not listed separately
Experiment: Potency ratio was determined against murine macrophages versus FAA (Flavone acetic acid)
Assay type: functional
Conditions: not given
Method in brief: as §1

Compound	Potency ratio
COc1c(-c2ccccc2C)oc2c(CC(=O)O)cccc2c1=O	1.1
COc1c(-c2cccc(Cl)c2)oc2c(CC(=O)O)cccc2c1=O	1.2
COc1ccc(-c2oc3c(CC(=O)O)cccc3c(=O)c2OC)cc1	1.2
COc1c(-c2cccc(C)c2)oc2c(CC(=O)O)cccc2c1=O	1.2

System: not listed separately
Experiment: Potency ratio was determined against macrophages
Assay type: functional
Conditions: not given
Method in brief: as §1

Compound	Potency ratio
COc1ccc(-c2oc3c(CC(=O)O)cccc3c(=O)c2OC)cc1	1.3

System: LoVo
Experiment: In vitro cytotoxicity against the selected tumor cell line LoVoR arising from human colon adenocarcinoma was determined
Conditions: not given

Compound	IC50 [µM]
COc1ccccc1-c1oc2c(CC(=O)O)cccc2c(=O)c1OC	794

System: 2008
Experiment: Direct cytotoxicity against the selected tumor cell line 2008 was determined especially on ovarian adenocarcinoma derived cells
Assay type: functional, cell-based
Conditions: Homo sapiens

Compound	IC50 [µM]
COc1ccc(-c2oc3c(CC(=O)O)cccc3c(=O)c2OC)cc1	625

System: not listed separately
Experiment: Potency ratio was determined against 2008 cell line versus FAA (Flavone acetic acid); less potent
Assay type: functional
Conditions: not given
Method in brief: as §3

Compound	Potency ratio
COc1ccc(-c2oc3c(CC(=O)O)cccc3c(=O)c2OC)cc1	0.7

System: LoVo
Experiment: In vitro cytotoxicity against the selected tumor cell line LoVoS arising from human colon adenocarcinoma was determined
Assay type: functional, cell-based
Conditions: not given

Compound	IC50 [µM]
COc1ccccc1-c1oc2c(CC(=O)O)cccc2c(=O)c1OC	980
COc1c(-c2cccc(Cl)c2)oc2c(CC(=O)O)cccc2c1=O	534
COc1ccc(-c2oc3c(CC(=O)O)cccc3c(=O)c2OC)cc1	601
COc1c(-c2ccccc2)oc2c(CC(=O)O)cccc2c1=O	719
COc1c(-c2cccc(C)c2)oc2c(CC(=O)O)cccc2c1=O	697

System: not listed separately
Experiment: Potency ratio was determined against human monocytes versus DMXAA (Dimethylxanthenone-4-acetic acid); less potent
Assay type: functional
Conditions: not given
Method in brief: as §1

Compound	Potency ratio
COc1c(-c2cccs2)oc2c(CC(=O)O)cccc2c1=O	0.6
COc1c(-c2ccc(F)cc2)oc2c(CC(=O)O)cccc2c1=O	0.3

System: not listed separately
Experiment: Potency ratio was determined against macrophages; more potent
Assay type: functional
Conditions: not given
Method in brief: as §1

Compound	Potency ratio
COc1c(-c2ccccc2C)oc2c(CC(=O)O)cccc2c1=O	1.9
COc1c(-c2cccc(Cl)c2)oc2c(CC(=O)O)cccc2c1=O	6.5
COc1c(-c2cccc(C)c2)oc2c(CC(=O)O)cccc2c1=O	2.1

System: C13
Experiment: Direct cytotoxicity against the selected tumor cell line c13* was determined especially on ovarian adenocarcinoma derived cells; not detected
Assay type: functional, cell-based, Homo sapiens
Conditions: not given

Compound	IC50
COc1c(-c2cccs2)oc2c(CC(=O)O)cccc2c1=O	not detected
COc1ccccc1-c1oc2c(CC(=O)O)cccc2c(=O)c1OC	not detected
COc1c(-c2cccc(Cl)c2)oc2c(CC(=O)O)cccc2c1=O	not detected
COc1c(-c2ccc(F)cc2)oc2c(CC(=O)O)cccc2c1=O	not detected
COc1c(-c2cccc(C)c2)oc2c(CC(=O)O)cccc2c1=O	not detected

System: not listed separately
Experiment: Indirect antitumor effect was measured as cytotoxicity with human monocytes pretreated with compounds
Assay type: functional
Conditions: not given
Method in brief: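 Adherent human PBMC (Ficoll isolation, 2 h adherence, washed) pretreated 24 h with 25, 50, 100 μM in RPMI 1640/5% FCS, triplicate wells. Medium removed, C13* cells (2 × 10^3/well) cocultured 24 h, read by MTT. Three experiments; IC50 by Litchfield–Wilcoxon.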

Compound	IC50 [µM]
COc1c(-c2ccccc2C)oc2c(CC(=O)O)cccc2c1=O	127
COc1c(-c2cccs2)oc2c(CC(=O)O)cccc2c1=O	213
COc1ccccc1-c1oc2c(CC(=O)O)cccc2c(=O)c1OC	193
COc1c(-c2cccc(Cl)c2)oc2c(CC(=O)O)cccc2c1=O	36.8
COc1c(-c2ccc(F)cc2)oc2c(CC(=O)O)cccc2c1=O	436
COc1ccc(-c2oc3c(CC(=O)O)cccc3c(=O)c2OC)cc1	181
COc1c(-c2cccc(C)c2)oc2c(CC(=O)O)cccc2c1=O	113

System: C13
Experiment: cDirect cytotoxicity against the selected tumor cell line c13* was determined especially on ovarian adenocarcinoma derived cells
Assay type: functional, cell-based
Conditions: Homo sapiens

Compound	IC50 [µM]
COc1ccc(-c2oc3c(CC(=O)O)cccc3c(=O)c2OC)cc1	548

System: LoVo
Experiment: In vitro cytotoxicity against the selected tumor cell line LoVoR arising from human colon adenocarcinoma was determined; not detected
Assay type: functional, cell-based
Conditions: not given

Compound	IC50
COc1c(-c2cccs2)oc2c(CC(=O)O)cccc2c1=O	not detected
COc1c(-c2cccc(Cl)c2)oc2c(CC(=O)O)cccc2c1=O	not detected
COc1c(-c2ccc(F)cc2)oc2c(CC(=O)O)cccc2c1=O	not detected

System: C13
Experiment: Direct cytotoxicity against the selected tumor cell line c13* was determined especially on ovarian adenocarcinoma derived cells
Assay type: functional, cell-based
Conditions: Homo sapiens

Compound	IC50 [µM]
COc1c(-c2ccccc2C)oc2c(CC(=O)O)cccc2c1=O	524
COc1c(-c2ccccc2)oc2c(CC(=O)O)cccc2c1=O	757
